Experimental data taken from ChEMBL document CHEMBL1781932 (J Med Chem, 2011).
In brackets after ≈: the same amount, converted by molar mass.

Legend:
Type in all cases: functional
Staphylococcus aureus [1] = assay: Antimicrobial activity against tetracycline-susceptible Staphylococcus aureus isolate 101 by CLSI dilution method
Staphylococcus aureus [2] = assay: Antimicrobial activity against methicillin-, tetracycline-resistant Staphylococcus aureus isolate 161 harboring tetM gene by CLSI dilution method
Staphylococcus aureus [3] = assay: Antimicrobial activity against tetracycline-resistant Staphylococcus aureus isolate 158 harboring tetK gene by CLSI dilution method
Enterococcus faecalis [4] = assay: Antimicrobial activity against tetracycline-susceptible Enterococcus faecalis isolate 103 by CLSI dilution method
In short: (§1)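 Broth microdilution per CLSI in fresh cation-adjusted Mueller Hinton broth, kept at 4 °C before testing, with defibrinated horse blood added as appropriate. Strains were from ATCC. MIC in µg/mL. Runs were accepted when comparator antibiotics against ATCC quality-control strains fell within recommended ranges.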

Enterococcus faecalis [5] = assay: Antimicrobial activity against tetracycline-resistant Enterococcus faecalis isolate 159 harboring […] gene by CLSI dilution method
Streptococcus pneumoniae [6] = assay: Antimicrobial activity against tetracycline-susceptible Streptococcus pneumoniae isolate 106 by CLSI dilution method; in short: as §1
Streptococcus pneumoniae [7] = assay: Antimicrobial activity against tetracycline-resistant Streptococcus pneumoniae isolate 160 harboring tetM gene by CLSI dilution method
Escherichia coli [8] = assay: Antimicrobial activity against tetracycline-susceptible Escherichia coli isolate 107 by CLSI dilution method; in short: as §1
Escherichia coli [9] = assay: Antimicrobial activity against tetracycline-resistant Escherichia coli isolate 155 harboring tetA gene by CLSI dilution method
Acinetobacter baumannii = assay: Antimicrobial activity against tetracycline-susceptible Acinetobacter baumannii isolate 110 by CLSI dilution method; in short: as §1
Pseudomonas aeruginosa = assay: Antimicrobial activity against tetracycline-susceptible Pseudomonas aeruginosa isolate 111 by CLSI dilution method; in short: as §1
Enterobacter cloacae = assay: Antimicrobial activity against tetracycline-susceptible Enterobacter cloacae isolate 108 by CLSI dilution method; in short: as §1
Klebsiella pneumoniae [10] = assay: Antimicrobial activity against tetracycline-susceptible Klebsiella pneumoniae isolate 109 by CLSI dilution method; in short: as §1
Klebsiella pneumoniae [11] = assay: Antimicrobial activity against tetracycline-resistant Klebsiella pneumoniae isolate 153 harboring tetA gene by CLSI dilution method

SMILES	MIC (Staphylococcus aureus [1]) [µg/mL]	MIC (Staphylococcus aureus [2]) [µg/mL]	MIC (Staphylococcus aureus [3]) [µg/mL]	MIC (Enterococcus faecalis [4]) [µg/mL]	MIC (Enterococcus faecalis [5]) [µg/mL]	MIC (Streptococcus pneumoniae [6]) [µg/mL]	MIC (Streptococcus pneumoniae [7]) [µg/mL]	MIC (Escherichia coli [8]) [µg/mL]	MIC (Escherichia coli [9]) [µg/mL]	MIC (Acinetobacter baumannii) [µg/mL]	MIC (Pseudomonas aeruginosa) [µg/mL]	MIC (Enterobacter cloacae) [µg/mL]	MIC (Klebsiella pneumoniae [10]) [µg/mL]	MIC (Klebsiella pneumoniae [11]) [µg/mL]
CN(C)c1ccc2c(O)c3c(cc2c1)C[C@H]1C[C@H]2[C@H](N(C)C)C(O)=C(C(N)=O)C(=O)[C@@]2(O)C(O)=C1C3=O	2 (≈ 3.94 µM)	4 (≈ 7.88 µM)	2 (≈ 3.94 µM)	4 (≈ 7.88 µM)	4 (≈ 7.88 µM)	16 (≈ 31.5 µM)	32 (≈ 63 µM)	> 32	> 32	> 32	> 32	> 32	> 32	> 32
CCCNCc1ccc2c(OC)c3c(c(O)c2c1)C(=O)C1=C(O)[C@]2(O)C(=O)C(C(N)=O)=C(O)[C@@H](N(C)C)[C@@H]2C[C@@H]1C3	0.25 (≈ 0.442 µM)	2 (≈ 3.54 µM)	0.0625 (≈ 0.11 µM)	0.125 (≈ 0.221 µM)	2 (≈ 3.54 µM)	0.0156 (≈ 0.0276 µM)	0.125 (≈ 0.221 µM)	1 (≈ 1.77 µM)	8 (≈ 14.1 µM)	1 (≈ 1.77 µM)	16 (≈ 28.3 µM)	1 (≈ 1.77 µM)	1 (≈ 1.77 µM)	
CN(C)[C@@H]1C(O)=C(C(N)=O)C(=O)[C@@]2(O)C(O)=C3C(=O)c4c(c(F)c5ccc(CN6CCCC6)cc5c4O)C[C@H]3C[C@@H]12	0.25 (≈ 0.442 µM)	1 (≈ 1.77 µM)	0.125 (≈ 0.221 µM)	0.125 (≈ 0.221 µM)	1 (≈ 1.77 µM)	0.0313 (≈ 0.0553 µM)	0.0313 (≈ 0.0553 µM)	1 (≈ 1.77 µM)	4 (≈ 7.07 µM)	0.25 (≈ 0.442 µM)	32 (≈ 56.6 µM)	4 (≈ 7.07 µM)	2 (≈ 3.54 µM)	4 (≈ 7.07 µM)
CN(C)[C@@H]1C(O)=C(C(N)=O)C(=O)[C@@]2(O)C(O)=C3C(=O)c4c(cc5ccc(F)cc5c4O)C[C@H]3C[C@@H]12	0.5 (≈ 1.04 µM)	0.5 (≈ 1.04 µM)	0.25 (≈ 0.518 µM)	0.25 (≈ 0.518 µM)	0.5 (≈ 1.04 µM)	2 (≈ 4.15 µM)	8 (≈ 16.6 µM)	16 (≈ 33.2 µM)	> 32	4 (≈ 8.29 µM)	> 32	> 32	> 32	> 32
CCCOc1c2c(c(O)c3cc(CN4CCC4)ccc13)C(=O)C1=C(O)[C@]3(O)C(=O)C(C(N)=O)=C(O)[C@@H](N(C)C)[C@@H]3C[C@@H]1C2	0.125 (≈ 0.211 µM)	2 (≈ 3.38 µM)	0.25 (≈ 0.423 µM)	0.25 (≈ 0.423 µM)	2 (≈ 3.38 µM)	0.0156 (≈ 0.0264 µM)	0.0625 (≈ 0.106 µM)	2 (≈ 3.38 µM)	16 (≈ 27 µM)	1 (≈ 1.69 µM)	32 (≈ 54.1 µM)	16 (≈ 27 µM)	8 (≈ 13.5 µM)	32 (≈ 54.1 µM)
CCN(C)Cc1ccc2cc3c(c(O)c2c1)C(=O)C1=C(O)[C@]2(O)C(=O)C(C(N)=O)=C(O)[C@@H](N(C)C)[C@@H]2C[C@@H]1C3	0.25 (≈ 0.467 µM)	2 (≈ 3.73 µM)	0.5 (≈ 0.934 µM)	0.5 (≈ 0.934 µM)	4 (≈ 7.47 µM)	0.125 (≈ 0.233 µM)	0.25 (≈ 0.467 µM)	2 (≈ 3.73 µM)	16 (≈ 29.9 µM)	2 (≈ 3.73 µM)	> 32	4 (≈ 7.47 µM)	8 (≈ 14.9 µM)	32 (≈ 59.7 µM)
CN(C)[C@@H]1C(O)=C(C(N)=O)C(=O)[C@@]2(O)C(O)=C3C(=O)c4c(cc5ccc(CN6CC(F)(F)C6)cc5c4O)C[C@H]3C[C@@H]12	1 (≈ 1.76 µM)	1 (≈ 1.76 µM)	1 (≈ 1.76 µM)	1 (≈ 1.76 µM)	1 (≈ 1.76 µM)	2 (≈ 3.51 µM)	4 (≈ 7.02 µM)	> 32	> 32	> 32	> 32	> 32	> 32	> 32
CN(C)[C@@H]1C(O)=C(C(N)=O)C(=O)[C@@]2(O)C(O)=C3C(=O)c4c(cc5ccc(CN(C)S(C)(=O)=O)cc5c4O)C[C@H]3C[C@@H]12	2 (≈ 3.42 µM)	2 (≈ 3.42 µM)	2 (≈ 3.42 µM)	2 (≈ 3.42 µM)	2 (≈ 3.42 µM)	1 (≈ 1.71 µM)	4 (≈ 6.83 µM)	> 32	> 32	> 32	> 32	> 32	> 32	> 32
CN(C)c1c2c(c(O)c3cc(F)ccc13)C(=O)C1=C(O)[C@]3(O)C(=O)C(C(N)=O)=C(O)[C@@H](N(C)C)[C@@H]3C[C@@H]1C2	0.25 (≈ 0.476 µM)	1 (≈ 1.9 µM)	0.125 (≈ 0.238 µM)	0.25 (≈ 0.476 µM)	0.25 (≈ 0.476 µM)	2 (≈ 3.81 µM)	4 (≈ 7.61 µM)	> 32	> 32	16 (≈ 30.4 µM)	> 32	> 32	> 32	> 32
